Measurements from PubChem BioAssay.
Active and inactive are the calls of the source.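 Rule for the calls, unless noted: active = NADPH fluorescence slope more negative than the mean of all samples by about 3 SD, 99.7% confidence; inactive = the rest.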

Assays:
[1] = inhibitors of TNFa-induced NFkB p65 translocation, primary screen, imaging, HUVEC, MLSMR starter and 10KST1 sets (AID 438;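 active = inhibition above 20% together with a positive visual image hit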;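 note: compound added about 3h40 before a 20 min TNFalpha stimulation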;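 for inhibition: signal is the nuclear over cytoplasmic p65 intensity ratio per well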); details: HUVEC TNFa-induced p65 nuclear translocation; cell count: measured here: nuclei count (cytotoxicity indicator), at 2.08 µM; inhibition: at 2 µM, stronger effect = higher value, 0% TNFa-plus-vehicle, 100% no-TNFa wells
[2] = endothelial E-selectin expression blockers – imaging, HUVEC, immunofluorescence, MLSMR starter and 10KST1 sets, primary screen (AID 487;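 active = visually confirmed hit in the image check and inhibition above 20%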;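 for inhibition: signal is fraction of cell area covered by stained E-selectin grains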;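 for nuclei count: 100% = median nuclei count of all wells on the same plate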); details: HUVEC TNFalpha-induced E-selectin immunofluorescence imaging, at 2 µM; inhibition: stronger effect = higher value; nuclei count: measured here: cell number, toxicity
[3] = Primary imaging screen for DUSP6 inhibitors that restore phospho-Erk in transfected HeLa cells, chemical complementation (AID 609;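 active = compounds giving at least 50% inhibition in the cell-based MKP-3 phosphatase rescue imaging test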;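 for inhibition: phospho-Erk level distribution per well compared with pooled transfected vehicle control wells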); details: HeLa MKP-3 transfected, phospho-Erk imaging KS statistic, at 10 µM, cells stimulated with TPA for 15 min
[4] = molecular target: Dual specificity protein phosphatase 6 (Homo sapiens) (UniProt Q16828); test: as above; details: HeLa MKP-3 transfected, phospho-Erk imaging KS statistic; at 10 µM; stronger effect = higher value; cells stimulated with TPA for 15 min
Sequence of Dual specificity protein phosphatase 6 (Homo sapiens) (Q16828 whole entry, looked up): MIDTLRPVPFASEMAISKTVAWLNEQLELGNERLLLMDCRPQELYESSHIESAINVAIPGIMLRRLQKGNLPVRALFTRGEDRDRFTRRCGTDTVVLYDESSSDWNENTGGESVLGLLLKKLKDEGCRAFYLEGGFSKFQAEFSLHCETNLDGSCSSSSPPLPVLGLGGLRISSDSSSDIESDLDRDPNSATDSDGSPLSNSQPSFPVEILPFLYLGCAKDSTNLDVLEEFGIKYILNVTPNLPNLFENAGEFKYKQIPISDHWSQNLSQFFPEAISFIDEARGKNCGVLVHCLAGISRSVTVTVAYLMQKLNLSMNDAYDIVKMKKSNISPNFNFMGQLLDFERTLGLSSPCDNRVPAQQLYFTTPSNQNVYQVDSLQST

[5] = molecular target: Voltage-gated potassium channel subunit beta-2 (Rattus norvegicus) (UniProt P62483); test: inhibitors of rat Kvbeta2 reductase activity – biochemical, NADPH fluorescence, primary screen (AID 622;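 active = fluorescence slope higher than the sample average by over 3 SD, cut at about -0.22 in these data, passing the limit was not always enough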;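 note: slope of raw intensity against log time taken from 70 to 1610 s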); details: recombinant KvBeta, 4-cyanobenzaldehyde reduction, at 10 µM, stronger effect = higher value
Sequence of Voltage-gated potassium channel subunit beta-2 (Rattus norvegicus) (P62483 whole entry, looked up): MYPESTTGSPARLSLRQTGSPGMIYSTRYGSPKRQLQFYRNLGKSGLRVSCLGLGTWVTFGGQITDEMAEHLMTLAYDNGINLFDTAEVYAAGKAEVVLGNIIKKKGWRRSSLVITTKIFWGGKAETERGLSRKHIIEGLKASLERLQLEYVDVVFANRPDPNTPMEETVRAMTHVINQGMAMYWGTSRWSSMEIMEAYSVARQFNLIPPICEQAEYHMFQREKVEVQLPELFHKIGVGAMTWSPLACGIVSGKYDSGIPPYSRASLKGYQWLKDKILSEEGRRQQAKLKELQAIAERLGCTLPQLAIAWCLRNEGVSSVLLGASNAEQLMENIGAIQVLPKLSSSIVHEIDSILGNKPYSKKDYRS

[6] = molecular target: Voltage-gated potassium channel subunit beta-2 (Rattus norvegicus) (UniProt P62483); test: enhancers of rat Kvbeta2 NADPH turnover – biochemical, NADPH fluorescence, primary screen (AID 623); details: Recombinant KvBeta, NADPH fluorescence decrease slope, 10 min; at 10 µM; stronger effect = lower value;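 note: fluorescence intensity change per second fitted from 20 to 320 s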
[7] = molecular target: Alpha-2C adrenergic receptor (Homo sapiens) (UniProt P18825); test: compounds altering alpha2C-coupled GIRK flux – cell-based, HEK293 alpha2C/GIRK1/2, thallium flux, primary screen (AID 624;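 active = fluorescence slope after compound addition differing from the mean of all screened samples at 99.7% confidence, in either direction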;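 note: slope of fluorescence ratio to pre-addition baseline per second over 15 to 24 s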); details: thallium flux BTC fluorescence, at 10 µM, actives lie on both sides
Sequence of Alpha-2C adrenergic receptor (Homo sapiens) (P18825 whole entry, looked up): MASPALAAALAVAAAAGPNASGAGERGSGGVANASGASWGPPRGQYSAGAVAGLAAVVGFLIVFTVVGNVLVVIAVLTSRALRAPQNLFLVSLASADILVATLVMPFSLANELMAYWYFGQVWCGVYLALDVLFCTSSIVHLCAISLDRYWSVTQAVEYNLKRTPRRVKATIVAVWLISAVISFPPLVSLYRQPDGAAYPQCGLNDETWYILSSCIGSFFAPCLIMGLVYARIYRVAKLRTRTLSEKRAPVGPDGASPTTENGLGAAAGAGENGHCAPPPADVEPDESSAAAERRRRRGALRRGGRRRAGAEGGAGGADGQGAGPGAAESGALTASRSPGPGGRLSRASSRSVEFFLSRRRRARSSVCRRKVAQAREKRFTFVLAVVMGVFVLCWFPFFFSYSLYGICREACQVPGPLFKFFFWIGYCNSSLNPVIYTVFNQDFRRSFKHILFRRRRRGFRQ

[8] = inhibitors of larval lipid processing in zebrafish, primary screen, whole organism, PED6 fluorescence, gall bladder and intestine (AID 686;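 active = a full or partial loss of lipid-probe fluorescence in the fish gall bladder, intestine or both, judged by eye; inactive = no fluorescence loss, or compound toxic to the fish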;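 note: larvae 5 to 7 days old with five fish per well; signal comes from phospholipase A2 cleavage of quenched PED6 carried via bile; overnight exposure to compound and PED6 before scoring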); details: Zebrafish larvae PED6 lipid processing, fluorescence scoring; screened at 20 µM (by protocol)
Method in brief: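 Test system – live zebrafish larvae aged 5-7 days, whole organism · Buffer or medium – E3 fish medium · Reagent – quenched phospholipase substrate PED6, 100 nM final, ingested by larvae · Doses – 20 µM single dose · Incubation – overnight compound and PED6 incubation · Technique – visual fluorescence microscopy scoring of gall bladder, gut · Read-out basis – visual per-well fluorescence inhibition score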

[9] = loss of swimming-algae plug formation – whole organism, Chlamydomonas reinhardtii, WT vs cilia-less mutant, absorbance, 96-well, primary screen (AID 463189;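 active = inhibition at or above 50% relative to wild type and mutant plate controls; inactive = inhibition below 50%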;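 note: 0% = wild type cc124 cells in DMSO and 100% = ciliumless bld1 mutant cells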); details: Chlamydomonas reinhardtii gravitaxis, OD600 absorbance, 2 days; at 10 µM; stronger effect = higher value
[10] = measured here: cell density z-score
[11] = measured here: nuclear c-Myc green intensity z-score
[12] = measured here: nuclear pErk red intensity z-score, stronger effect = higher value

| SMILES | cell count [1] | inhibition [1] | inhibition [2] | nuclei count [2] | z-score [3, 10] | z-score [3, 11] | z-score [3, 12] | inhibition [4] | fluorescence slope [5] | NADPH fluorescence slope [6] | slope [7] | outcome [8] | inhibition [9] |
| --- | --- | --- | --- | --- | --- | --- | --- | --- | --- | --- | --- | --- | --- |
| COc1nc(N(C)S(=O)(=O)c2ccc(C)cc2)nc(C)c1Cl | 587 | -20% (inactive) | -69% (inactive) | 177% | -0.267 | -0.856 | 1.29 | 7.73% (inactive) | -0.362 (inactive) | -1.7e-05 (inactive) | 0.00412 (inactive) | inactive | -4.99% (inactive) |
| C=CCNc1sc(C(=O)C2CC2)c(N)c1C#N | 669 | -24.9% (inactive) | -70.3% (inactive) | 173% | 0.613 | -1.22 | 0.948 | 19.4% (inactive) | -0.366 (inactive) | -3.3e-05 (inactive) | 0.00551 (inactive) | inactive | -5.34% (inactive) |
| CCCCOC(=O)CSc1nc(N)c(C#N)c(-c2ccc(OC)cc2)c1C#N | 370 | -0.4% (inactive) | -58.5% (inactive) | 99.4% | -2.23 | 0.0198 | 1.46 | 3.66% (inactive) | -0.52 (inactive) | -6.6e-05 (inactive) | 0.00456 (inactive) | inactive | -17.4% (inactive) |
| COc1ccc(-c2c3c([nH]c(=S)c2C#N)CCC3)cc1 | 527 | -5.1% (inactive) | -113% (inactive) | 192% | -0.0351 | 1.87 | 0.16 | 2.46% (inactive) | -0.314 (inactive) | -4.4e-06 (inactive) | 0.00379 (inactive) | inactive | -1.44% (inactive) |
| N#Cc1c(-c2ccccc2Cl)cc(C2CC2)nc1N | 577 | -16.2% (inactive) | -31.3% (inactive) | 172% | 0.235 | -0.47 | 0.466 | -2.47% (inactive) | -0.415 (inactive) | -2.4e-05 (inactive) | 0.00637 (inactive) | inactive | -9.3% (inactive) |
| Cn1c(O)c(C=Nc2ccc(Cc3ccncc3)cc2)c(=O)n(C)c1=O | 642 | 6.6% (inactive) | -91% (inactive) | 136% | -1.1 | -0.451 | 0.687 | 4.25% (inactive) | -0.486 (inactive) | -9.5e-05 (inactive) | 0.00577 (inactive) | inactive | -1.46% (inactive) |
| Cc1c(N2C(=O)SC(CC(=O)O)C2=O)c(=O)n(-c2ccccc2)n1C (centres undefined) | 500 | 1.9% (inactive) | -80.6% (inactive) | 128% | -1.16 | -0.83 | -0.709 | -10.5% (inactive) | -0.518 (inactive) | -3.7e-05 (inactive) | 0.00585 (inactive) | inactive | -1.65% (inactive) |
| Cc1ccc2[nH]c3c(NCCN4CCOCC4)ncnc3c2c1 | 558 | -21.5% (inactive) | -90.3% (inactive) | 160% | -2.07 | -0.295 | -0.0856 | -6.06% (inactive) | -0.475 (inactive) | -5.9e-05 (inactive) | 0.00484 (inactive) | inactive | 2.83% (inactive) |
| O=C(O)c1cc2n(n1)C(C(F)(F)F)CC(c1ccccc1)N2 (centres undefined) | 514 | -9.8% (inactive) | -120% (inactive) | 117% | -1.15 | -0.827 | 0.269 | 3.66% (inactive) | -0.503 (inactive) | -0.000107 (inactive) | 0.00535 (inactive) | inactive | -2% (inactive) |
| CSc1nc(C)cc(OCCNS(=O)(=O)c2cc(C)ccc2C)n1 | 384 | -16% (inactive) | -21.6% (inactive) | 141% | 0.846 | -0.567 | -1.02 | 12.3% (inactive) | -0.414 (inactive) | -8.3e-05 (inactive) | 0.00593 (inactive) | inactive | 117% (active) |
| COc1cccc(Cn2c(NCC(C)C)nc3c2c(=O)n(C)c(=O)n3C)c1 | 341 | 3.2% (inactive) | -77.7% (inactive) | 127% | -0.509 | 0.441 | 1.11 | -0.624% (inactive) | -0.385 (inactive) | 4.1e-05 (inactive) | 0.00489 (inactive) | inactive | -12.8% (inactive) |
| O=C(O)C(Cc1c[nH]c2ccccc12)NS(=O)(=O)c1cccc2nsnc12 (centres undefined) | 564 | -1.2% (inactive) | -96.3% (inactive) | 160% | -0.832 | -0.134 | 0.46 | 19.1% (inactive) | -0.487 (inactive) | -5.5e-05 (inactive) | 0.00789 (inactive) | inactive | -3.63% (inactive) |
| CCCOc1ccc(Cc2nn[nH]n2)cc1 | 665 | -9.9% (inactive) | -18.7% (inactive) | 154% | -1.6 | 0.733 | 2.09 | -3.95% (inactive) | -0.396 (inactive) | -5.5e-05 (inactive) | 0.00599 (inactive) | inactive | -6.39% (inactive) |
